Laboratory results taken from PubChem BioAssay AID1537 (The Scripps Research Institute Molecular Screening Center, 2009).
Some of the results follow. The source made the active and inactive calls.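 The calls were made as follows: active = inhibition above the hit cutoff derived for the primary screen (cut at about 15% in these data); inactive = the rest.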

What follows are compounds tested against Serine hydrolase RBBP9 (Homo sapiens) (UniProt O75884) (assay: human RBBP9 inhibitors, retest, confirmation, biochemical, fluorescence polarization, FP-Rh probe, triplicate (AID 1537;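 also: 0% = RBBP9 with DMSO and 100% = wells lacking RBBP9 protein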)). Settings: recombinant RBBP9, FP-Rh probe fluorescence polarization; at 7.94 µM; active compounds read high.
Procedure, shortened: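 Test system – RBBP9 serine hydrolase enzyme, human · Amount – RBBP9 at 2.5 µM in dispensed enzyme solution · Buffer or medium – Tris/NaCl/Pluronic buffer, pH 8.0 · Reagent – FP-Rh probe · Dosing – single compound dose, 7.94 µM final · Timing – 30 min preincubation at 25 °C, 45 min probe labelling · Technique – fluorescence polarization, 525/598 nm · Replicates – triplicate wells per compound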

Chain of Serine hydrolase RBBP9 (Homo sapiens) (O75884 whole entry, looked up): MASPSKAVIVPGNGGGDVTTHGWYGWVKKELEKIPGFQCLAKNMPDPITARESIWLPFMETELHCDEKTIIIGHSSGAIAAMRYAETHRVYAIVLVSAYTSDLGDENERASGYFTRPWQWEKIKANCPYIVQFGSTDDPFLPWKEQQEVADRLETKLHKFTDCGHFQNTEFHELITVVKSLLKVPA

inhibition, active:
O=c1[nH]n(-c2ccc([N+](=O)[O-])cc2)c(=O)c2ccccc12 20.4%
C/C(=N/Nc1nc(-c2ccccc2)c(CC(=O)O)s1)c1ccccc1 31.2%
O=C1C=CC(=O)N1c1ccc(N2CCCCC2)cc1 25.9%
O=[N+]([O-])c1c(NCCO)cc(Sc2nc3ccccc3s2)c2nonc12 45.7%
Cn1sc(=O)c2cc(S(=O)(=O)NC3CC3)ccc21 26.9%
C=CS(=O)c1sc(Cl)c(N2CCOCC2)c1[N+](=O)[O-] (stereo not drawn) 34.7%
Cc1ccnc(-n2sc3ccccc3c2=O)n1 72.8%

inhibition, inactive:
Cc1ccc(NC(=O)CN2CCC(C(N)=O)CC2)cc1[N+](=O)[O-] 2.36%
COc1ccc2c(c1)C(C)=CC(C)(C)N2C(=O)Nc1ccccc1 2.49%
CCC(=O)N1CCCc2ccccc21 0.8%
CCN(CC)C(=O)N1CCN(C(=O)c2ccc(C)cn2)CC1 9.27%
COc1cc(C2C(C(=O)OCCC#N)=C(C)NC3=C2S(=O)(=O)c2ccccc23)cc(OC)c1OC (stereo not drawn) 1.17%
Cc1cc([N+](=O)[O-])nn1Cc1ccc(F)cc1 11.8%
O=C(CCCC(=O)N(CC(=O)NC1CCCC1)Cc1ccccc1Cl)Nc1ccccn1 1.03%
COc1ccc(NS(=O)(=O)c2cc(NC(=O)CC(=O)c3ccc([N+](=O)[O-])cc3)ccc2C)cc1 -3.45%
COCCN(Cc1nc(-c2ccc(C(F)(F)F)cc2)no1)C(C)C 1.94%
Oc1ccc(N=Cc2sc3ccccc3c2Cl)cc1 12.5%
CCOc1ccc2[nH]c(=O)c(C(c3nnnn3CCOC)N3CCOCC3)cc2c1 (stereo not drawn) 1.76%
CC(C)OCCCNC(=O)CNC(=O)c1cccs1 11%
CC1=NOC(=O)/C1=C\c1ccccc1 4.74%
Cc1cc(F)ccc1S(=O)(=O)N1CCCOC1CNC(=O)C(=O)NCCC1=CCCCC1 (stereo not drawn) 10.6%
COc1cccc(NC(=O)c2ccc3c(SCC(=O)O)c4c(nc3c2)CCCC4)c1 6.99%
COc1ccc(N2C(=O)C3CCCN3C2c2cc(OC)c(OC)cc2OC)cc1 (stereo not drawn) 3.25%
Nn1c(Cc2cccc3ccccc23)nnc1SCC(=O)N1CC(=O)Nc2ccccc21 6.4%
COc1ccc(-n2nnnc2SCc2nc(N)nc(N3CCOCC3)n2)cc1 3.53%
CCC(=O)c1ccc(OCC(O)CN2CCN(c3cccc(C(F)(F)F)c3)CC2)cc1 (stereo not drawn) 7.26%
CCc1ccccc1NC1c2ccccc2C(=O)N1c1cccnc1 (stereo not drawn) 3.9%
COc1cc(/C=N/NC(=O)Nc2ccccc2)ccc1OCCOc1ccccc1C 0.38%
